TRPC6 inh: inhibitors of mouse TRPC6 channel | HEK293-TRPC6, membrane potential dye, ACh-evoked depolarization; stronger effect = lower value | actives 1.1% (n = 310,000) | Q61143 | AID 2553 | B-score at 10 µM;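 active = B-score under library mean minus 3 SD, initial fluorescence not abnormally high, positive integrated signal ratio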;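 also: B-score derived from integrated fluorescence ratio over the kinetic read; more negative B-score means stronger inhibition of depolarization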
Target sequence (Q61143 whole entry, looked up): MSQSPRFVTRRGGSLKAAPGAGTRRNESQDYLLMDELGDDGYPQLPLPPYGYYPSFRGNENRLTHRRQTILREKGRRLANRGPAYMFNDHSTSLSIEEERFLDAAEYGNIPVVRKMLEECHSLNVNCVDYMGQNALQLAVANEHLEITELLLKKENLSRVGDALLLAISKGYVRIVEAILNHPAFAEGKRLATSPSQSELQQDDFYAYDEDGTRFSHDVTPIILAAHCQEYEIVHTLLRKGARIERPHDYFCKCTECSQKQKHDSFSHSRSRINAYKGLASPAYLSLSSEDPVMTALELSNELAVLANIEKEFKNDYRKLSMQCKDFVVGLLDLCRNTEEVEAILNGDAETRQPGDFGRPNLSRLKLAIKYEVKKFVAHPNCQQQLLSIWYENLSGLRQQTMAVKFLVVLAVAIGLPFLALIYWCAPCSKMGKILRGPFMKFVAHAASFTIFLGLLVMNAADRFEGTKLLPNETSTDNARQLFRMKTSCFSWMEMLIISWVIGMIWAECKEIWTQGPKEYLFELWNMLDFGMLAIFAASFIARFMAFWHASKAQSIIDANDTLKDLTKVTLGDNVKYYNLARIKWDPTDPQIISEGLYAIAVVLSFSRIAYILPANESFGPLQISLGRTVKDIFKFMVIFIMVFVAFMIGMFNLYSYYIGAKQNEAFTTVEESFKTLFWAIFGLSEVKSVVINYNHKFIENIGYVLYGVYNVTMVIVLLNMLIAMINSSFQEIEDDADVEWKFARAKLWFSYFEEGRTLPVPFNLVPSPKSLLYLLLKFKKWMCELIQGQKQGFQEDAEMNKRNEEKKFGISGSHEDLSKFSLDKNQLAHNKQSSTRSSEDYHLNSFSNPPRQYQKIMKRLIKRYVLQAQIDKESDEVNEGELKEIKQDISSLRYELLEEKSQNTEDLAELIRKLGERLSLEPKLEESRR
TRPC4 inh: TRPC4 (mouse) channel inhibition | Q9QUQ5 | HEK293 TRPC4beta/mu-opioid, DAMGO-evoked Fluo4 calcium flux; stronger effect = lower value | B-score at 10 µM | actives 0.39% (n = 300,000) | AID 2247;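 active = B-score over 3 SD under the library average, no early fluorescence shift, positive overall ratio signal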
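Assay system: Stable TRPC4beta/mu-opioid receptor HEK293 cells | Reagent: DAMGO in two steps, submaximal then maximal | Compound dosing: Single concentration per test compound | Signal: Fluo4 Ca2+ flux fluorescence | Evaluation: Per-well B score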
TRPC4 PAM: allosteric potentiators of mouse TRPC4 channel | Q9QUQ5 | HEK293 TRPC4beta/mu-opioid, DAMGO EC20, Fluo-4 Ca2+ flux; stronger effect = higher value | B-score at 10 µM | actives 0.42% (n = 310,000) | AID 2227;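 active = B-score of calcium response area above 5 SD of library B-scores, with initial fluorescence ratio within 5 SD of library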;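 also: B-score of integrated fluorescence ratio over time as area under calcium response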
TRPC4 act: opens the mouse TRPC4 cation channel. B-score at 10 µM. HEK293 TRPC4beta/mu-opioid, Fluo4 calcium fluorescence; stronger effect = higher value. Q9QUQ5. actives 0.49% (n = 310,000);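 active = B-score above 5 SD of library B-scores, and initial fluorescence ratio not above library mean plus 5 SD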;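 also: positive B-score marks a calcium rise read as TRPC4 activation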
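Assay system – TRPC4beta and mu-opioid receptor HEK293 stable cells · Measured by – Fluo4 fluorescence, kinetic · Schedule – dye loading 45 min room temperature, 110 s kinetic read · Read-out – B-scored integrated calcium fluorescence ratio · Controls – buffer and maximal DAMGO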
TRPC6 activator: mouse TRPC6 channel activation | Q61143 | HEK293-TRPC6 membrane potential dye fluorescence; stronger effect = higher value | B-score at 10 µM | actives 0.13% (n = 310,000) | AID 2550;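 active = B-score of the integrated fluorescence ratio above library mean plus 3 SD, and starting fluorescence ratio within library mean plus 5 SD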;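 also: higher score means more depolarization so channel activation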
Active calls of the source: *; i = inactive. This is a sample that favours compounds with a hit; in the whole collection about 2.3% have one here.

SMILES | TRPC6 inh | TRPC4 inh | TRPC4 PAM | TRPC4 act | TRPC6 activator
CCCCOc1ccc(CN(CCO)CCO)cc1[N+](=O)[O-] | i | i | i | i | i
CNC(=S)N1N=C(c2ccc(C)cc2)CC1c1cc(OC)ccc1OC (stereo not drawn) | i | i | 17* | i | i
O=C(NC1CCCC1)c1cc2cc(Br)ccc2o1 | i | i | i | i | i
COCCCN1C(=O)c2[nH]nc(-c3ccccc3O)c2C1c1ccc(Cl)cc1 (stereo not drawn) | i | i | 13* | i | i
Cc1ccc(Oc2ccccc2/C=N/O)cc1 | i | -7* | i | i | i
C/C(N)=C(/C#N)C(=O)COC(=O)CC12CC3CC(CC(C3)C1)C2 | i | -7* | i | i | i
CCCC/C(O)=C1\C(=O)CC(C)(C)CC1=Nc1ccc(OC)cc1 | i | i | 12* | i | i
COc1ccc(OCC(O)CNC2CCCC2)cc1 (stereo not drawn) | i | i | i | i | i
COc1ccc(N/C(C)=C2/C(=O)C(=O)N(CCO)C2c2ccc([N+](=O)[O-])cc2)cc1 (stereo not drawn) | i | i | 137* | i | i
CC(C)Oc1cccc(C(=O)C2CCCN(Cc3cnn(C(C)C)c3)C2)c1 (stereo not drawn) | i | -6* | i | i | i
COc1ccc(CCNC(=O)C2CCN(C(=O)c3ccc(C(C)(C)C)cc3)CC2)cc1 | i | i | 17* | i | i
COc1cccc(-c2nc(=S)c3c(n2Cc2ccco2)CCCC3)c1 | i | i | i | i | i
CCn1c2ccccc2c2cc(/C=N/NC(=O)c3cc(O)cc(O)c3)ccc21 | i | -6* | i | i | i
CCCN1CCC(NC(=O)Nc2ccc(F)cc2F)CC1 | i | i | i | 43* | i
Cc1cc(OCC(=O)Nc2sc3c(c2C#N)CC(C)(C)NC3(C)C)c(C(C)C)cc1Cl | i | i | i | i | i
O=C(COc1ccc(S(=O)(=O)N2CCCC2)cc1Cl)N1CCN(c2ccccc2)CC1 | i | i | 10* | i | i
CC(=O)c1ccc(NC(=O)CCC(=O)N2CC(C)Oc3ccc(C)cc32)cc1 (stereo not drawn) | i | i | i | i | i
COc1ccc(/C=C2\CCCC3C2=NN(C(=O)CSc2n[nH]c(N)n2)C3c2ccc(OC)cc2)cc1 (stereo not drawn) | i | i | 12* | i | i
NC(=Nc1ccccc1)Nc1ccccc1 | i | i | i | 134* | i
Fc1ccc(-n2cc(CNCCc3ccccn3)c(-c3ccccc3Cl)n2)cc1 | i | i | i | 253* | i
COc1ccc(OC)c(NC(=O)COC(=O)Cc2ccc(-c3ccccc3)cc2)c1 | i | i | 21* | i | i
COC(=O)c1cccc2c1-c1ccccc1/C2=N/O | i | -7* | i | i | i
O=[N+]([O-])c1cccc(S(=O)(=O)Nc2ccc(Cc3ccncc3)cc2)c1 | i | i | i | i | i
Cc1cc(Oc2ccc(C(C)(C)C)cc2)nc(N2CCOCC2)n1 | i | i | 18* | i | i
Cc1ccc(C2(O)CN(c3ccccc3C)C3=[N+]2CCS3)cc1 (stereo not drawn) | i | i | i | 106* | i
SMILES | TRPC6 inh | TRPC4 inh | TRPC4 PAM | TRPC4 act | TRPC6 activator
CCCCn1nnnc1SCC(=O)c1cc(Cl)ccc1OC | i | i | i | i | i
Cc1nnc(SCCn2c(N3CCCCC3)nc3c2c(=O)n(C)c(=O)n3C)s1 | i | i | i | i | i
Clc1ccc(COc2ccccc2CNCc2cccnc2)cc1 | i | -6* | i | i | i
Cc1ccc(C)c(-c2ccc(=O)n(Cc3ccc(F)cc3Cl)n2)c1 | i | i | 13* | i | i
C#CC[N+]1(CC#Cc2ccccc2)CCCCC1 | i | i | i | i | i
CCCN1CCC(NC(=O)Cc2cccc(C)c2)CC1 | i | i | i | 89* | i
CN(CCCNC(=O)c1ccc(/C=N/O)nc1)CCCN(C)Cc1ccccc1 | i | i | 13* | i | i
O=C(COC(=O)c1cc([N+](=O)[O-])ccc1N1CCOCC1)NCc1ccc(Cl)cc1Cl | i | i | i | i | i
Cc1c(Cl)cccc1N=C(N)N=C(N)N | i | i | i | 51* | i
NC(=O)c1nsc(C(=O)N(Cc2ccc(F)cc2)C(C(=O)NC2CCCC2)c2ccco2)c1N (stereo not drawn) | i | -7* | i | i | i
Cc1cccc(C(=O)Nc2sc(-c3ccccc3)cc2C(=O)O)c1 | i | -6* | i | i | i
CCOC(=O)CCn1c(=O)c2c(nc(Br)n2Cc2ccccc2)n(C)c1=O | i | -5* | i | i | i
COc1cc(/C=C2\CCC/C(=C\c3ccc(O)c(OC)c3)C2=O)ccc1O | i | -6* | i | i | i
O=C(Nc1ccc(Cc2ccncc2)cc1)c1ccc(S(=O)(=O)N2CCCC2)cc1 | i | i | i | i | i
COc1ccc(NS(=O)(=O)c2cn(C)nc2C)cc1 | i | i | i | i | i
CCn1ncc(Br)c1C(=O)Nc1ccccc1C(F)(F)F | i | i | i | i | i
CCCN(c1nc(C)cc(OC)n1)S(=O)(=O)c1ccccc1 | i | -5* | i | i | i
CNC(=S)N1N=C(c2cccs2)CC1c1ccc(F)cc1 (stereo not drawn) | i | i | i | i | i
CCCN(CCC)CCNC(=O)CN1C(=O)COc2ccc(S(=O)(=O)N3CCOCC3)cc21 | i | i | i | i | i
COc1ccc(C(CNC(=O)CSc2ccccc2C)N(C)C)cc1 (stereo not drawn) | i | i | i | 116* | i
CCOC(=O)C1(CC2CCCCO2)CCN(Cc2cn[nH]c2-c2cccc(F)c2)CC1 (stereo not drawn) | i | i | i | 76* | i
COc1ccc(NC(C#N)c2ccccc2OCc2ccccc2)cc1 (stereo not drawn) | i | i | 10* | i | i

Screening data (PubChem)
